Data taken from ChEMBL document CHEMBL1139438, “Synthesis of N3,5'-cyclo-4-(beta-D-ribofuranosyl)-vic-triazolo[4,5-b]pyridin-5-one, a novel compound with anti-hepatitis C virus activity” (J Med Chem, 2004).

How the values were obtained:
[1] = system: Hepatitis B virus; test: Effective concentration required for antiviral activity against hepatitis B virus; format: functional, organism-based
[2] = system: Human rhinovirus sp.; test: Effective concentration required for antiviral activity against rhinovirus; format: functional, organism-based, Enterovirus
[3] = system: Human respirovirus 3; test: Effective concentration required for antiviral activity against Parainfluenza virus; format: functional, organism-based
[4] = system: Huh-7; test: Effective concentration required for 90% reduction in subgenomic hepatitis C virus replicon RNA levels in Huh-7 cells after 96 hr of compound exposure; format: functional; conditions: Homo sapiens, Huh-7, 96 h
How it was run: (§1)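 HCV subgenomic replicon-bearing Huh-7 cells were seeded at 1000 cells/well in 96-well plates, with compound added immediately after seeding, and incubated for 96 h. Total cellular RNA was isolated. Replicon RNA and a ribosomal RNA internal control were amplified by single-step multiplex real-time RT-PCR. HCV RNA was normalized to rRNA by ΔΔCt and calibrated against the no-drug control. Recombinant interferon alpha-2a was the positive control.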

[5] = system: CV-1; test: Concentration required for cytotoxic activity against african green monkey kidney CV-1 cell line was determined using neutral red method; format: functional, Cercopithecidae; conditions: Chlorocebus aethiops
[6] = Concentration required for cytotoxic activity against african green monkey kidney B-SC-1 cell line was determined using neutral red method; format: functional; conditions: Cercopithecidae, BSC-1
[7] = Effective concentration required for antiviral activity against punta toro A virus; format: functional
[8] = system: A549; test: Concentration required for cytotoxic activity against human lung carcinoma A-549 cell line using neutral red method; format: functional
[9] = system: Vero; test: Concentration required for cytotoxic activity against african green monkey kidney Vero cell line was determined using MST dye; format: functional; conditions: Chlorocebus sabaeus
How it was run: (§2)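 Cytotoxicity was read with an MTS-dye cell proliferation assay and expressed as CC50 (µM).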

[10] = system: HepG2; test: Concentration required for cytotoxic activity against human hepatocellular carcinoma HepG2 cell line was determined using MST dye; format: functional; how it was run: as §2
[11] = system: MDCK; test: Concentration required for cytotoxic activity against madin darby canine kidney MDCK cell line was determined using neutral red method; format: functional; conditions: Canis lupus familiaris
[12] = system: Huh-7; test: Effective concentration required for reduction in subgenomic hepatitis C virus replicon RNA levels in Huh-7 cells after 96 hr of compound exposure; format: functional, cell-based; conditions: Homo sapiens, Huh-7, 96 h; how it was run: as §1
[13] = system: CCRF-CEM; test: Concentration required for cytotoxic activity against human T-cell lymphoma CEM cell line was determined using MST dye; format: functional; how it was run: as §2
[14] = system: Influenza B virus; test: Effective concentration required for antiviral activity against Influenza B virus; format: functional, organism-based
[15] = system: LLC-MK2; test: Concentration required for cytotoxic activity against rhesus monkey kidney LLC-MK2 cell line was determined using neutral red method; format: functional, Cercopithecidae; conditions: Macaca mulatta
[16] = system: Respiratory syncytial virus; test: Effective concentration required for antiviral activity against respiratory syncytial virus; format: functional, organism-based; conditions: human respiratory syncytial virus
[17] = system: KB; test: Concentration required for cytotoxic activity against human epidermoid carcinoma of the nasopharynx KB cell line was determined using neutral red method; format: functional
[18] = Effective concentration required for antiviral activity against pinchinde virus; format: functional
[19] = system: Vero; test: Concentration required for cytotoxic activity against african green monkey kidney Vero cell line was determined using neutral red dye; format: functional; conditions: Chlorocebus sabaeus
[20] = system: Human alphaherpesvirus 1; test: Effective concentration required for antiviral activity against herpes simplex virus type 1
[21] = system: Human immunodeficiency virus; test: Effective concentration required for antiviral activity against human immunodeficiency virus; format: functional, organism-based; conditions: Human immunodeficiency virus 1
[22] = system: Human immunodeficiency virus; test: Effective concentration required for 90% of antiviral activity against human immunodeficiency virus; format: functional; conditions: Human immunodeficiency virus 1
[23] = system: Hepatitis B virus; test: Effective concentration required for 90% of antiviral activity against hepatitis B virus; format: functional
[24] = system: Measles morbillivirus; test: Effective concentration required for antiviral activity against measles virus; format: functional, organism-based
[25] = system: PBMC; test: Concentration required for cytotoxic activity against primary human peripheral blood mononuclear PBM cell line was determined using MST dye; format: functional; how it was run: as §2
[26] = Effective concentration required for antiviral activity against west Nile virus; format: functional
[27] = system: unidentified adenovirus; test: Effective concentration required for antiviral activity against adenovirus type 1; format: functional, organism-based, Human adenovirus 1
[28] = system: Influenza A virus; test: Effective concentration required for antiviral activity against Influenza A virus; format: functional, organism-based
[29] = Concentration required for cytotoxic activity against african green monkey kidney MA-104 cell line was determined using neutral red method; format: functional; conditions: Cercopithecidae, MA104
[30] = system: Yellow fever virus; test: Effective concentration required for antiviral activity against yellow fever virus; format: functional, organism-based
[31] = system: Human alphaherpesvirus 1; test: Effective concentration required for 90% of antiviral activity against herpes simplex virus type 1
[32] = Effective concentration required for antiviral activity against bovine viral diarrhoea virus; format: functional, Bovine viral diarrhea virus 1
[33] = system: SK-MEL-28; test: Concentration required for cytotoxic activity against human malignant melanoma SK-MEL-28 cell line was determined using MST dye; format: functional; how it was run: as §2
[34] = system: Huh-7; test: Concentration required for cytotoxic activity against human hepatocellular carcinoma Huh-7 cell line was determined using MST dye; format: functional; how it was run: as §2
[35] = Effective concentration required for 90% of antiviral activity against bovine viral diarrhoea virus; format: functional, Bovine viral diarrhea virus 1; conditions: Bovine viral diarrhea virus isolates and strains

O=c1ccc2nnn3c2n1C1O[C@H](C3)[C@@H](O)[C@H]1O
EC50 [1]: > 100 µM
EC50 [2]: > 100 µM
EC50 [3]: > 100 µM
EC90 [4]: 79.8 µM
CC50 [5]: > 100 µM
CC50 [6]: > 100 µM
EC50 [7]: > 100 µM
CC50 [8]: > 100 µM
CC50 [9]: > 100 µM
CC50 [10]: 74.4 µM
CC50 [11]: > 100 µM
EC50 [12]: 19.7 µM
CC50 [13]: 13.8 µM
EC50 [14]: 28 µM
CC50 [15]: > 100 µM
EC50 [16]: > 100 µM
CC50 [17]: > 100 µM
EC50 [18]: > 100 µM
CC50 [19]: > 100 µM
EC50 [20]: > 100 µM
EC50 [21]: > 100 µM
EC90 [22]: > 100 µM
EC90 [23]: > 100 µM
EC50 [24]: > 100 µM
CC50 [25]: > 100 µM
EC50 [26]: > 100 µM
EC50 [27]: > 100 µM
EC50 [28]: > 100 µM
CC50 [29]: > 100 µM
EC50 [30]: > 100 µM
EC90 [31]: > 100 µM
EC50 [32]: > 100 µM
CC50 [33]: > 100 µM
CC50 [34]: 49.6 µM
EC90 [35]: > 100 µM
